Screens (PubChem)
Myeloid diff 2 – myeloid differentiation induction | ER-HoxA9 myeloid progenitors, lysozyme-GFP differentiation, flow cytometry | calls only at 10 µM | 1% of 360,000 active;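 active = normalized GFP-positive differentiation at or above the plate's own cutoff, the solvent-only control mean plus 3 SD; inconclusive = no clear call, values can overlap the other calls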;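 also: cells exposed to compound for four days before flow analysis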
GAA850 FXN act – activators of GAA850 frataxin (FXN) promoter; activation, % at 6 µM; HEK293 lucGAA850 FXN promoter luciferase reporter, 24 h; percent of 10 µM SAHA response; 0.56% of 360,000 active;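 active = activation above the average of all compounds screened plus 3 SD, cutoff fixed separately per campaign, cut at about 7.5% in these data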;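 also: 0% = DMSO wells and 100% = 10 µM SAHA wells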
T cell modulator – modulates CD8 T cell binding to vesicles. 2C CD8+ T cell-vesicle binding, flow cytometry; stronger effect = lower value. response (vesicle binding), % at 7 µM. 0.068% of 330,000 active. AID 2052;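 active = response, share of CD8 T cells binding vesicles, and their 90th percentile fluorescence all below set limits, cut at about 80% in these data, passing the limit was not always enough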;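 also: values below 100% mean blocked vesicle binding to the CD8+ T cells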
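Read-out – percent CD8+ FL2 mean versus row control · System – murine 2C transgenic CD8+ T lymphocytes · Times – 1.5 h cell–vesicle binding at 37 °C, then 20 min icy labelling · Control set – naked vesicles low, QL9 vesicles with vehicle high · Detection – cytometric PE anti-B7-1 and Alexa647 anti-CD8 signals after 1% paraformaldehyde fixation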
NR2E3 ag-1 – agonists of human nuclear receptor NR2E3; 0.12% of 320,000 active; Q9Y5X4; inhibition of corepressor binding, % at 4.78 µM; GST-NR2E3/biotin-RetCOR TR-FRET, 1536-well;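 active = percent inhibition above the cutoff of mean plus 3 SD of all tested compounds, set per screening campaign, cut at about 20% in these data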;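 also: 0% = DMSO wells and 100% = biotin wells as full block of FRET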
Target sequence (Q9Y5X4 whole entry, looked up): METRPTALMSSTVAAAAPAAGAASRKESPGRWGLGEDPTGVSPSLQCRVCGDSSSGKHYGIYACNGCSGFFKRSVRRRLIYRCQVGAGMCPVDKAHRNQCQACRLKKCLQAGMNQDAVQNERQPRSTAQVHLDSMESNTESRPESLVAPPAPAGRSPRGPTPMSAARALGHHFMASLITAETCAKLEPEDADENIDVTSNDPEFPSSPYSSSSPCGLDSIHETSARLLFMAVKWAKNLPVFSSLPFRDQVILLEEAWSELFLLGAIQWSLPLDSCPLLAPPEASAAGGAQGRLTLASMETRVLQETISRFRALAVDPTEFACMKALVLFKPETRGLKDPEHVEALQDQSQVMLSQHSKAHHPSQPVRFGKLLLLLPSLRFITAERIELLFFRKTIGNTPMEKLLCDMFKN
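system = GST-tagged NR2E3 plus biotinylated RetCOR corepressor | input = 1.35 nM GST-NR2E3 | also added = 7 nM biotin-RetCOR | schedule = 5 h incubation at 4 °C | measured by = TR-FRET with europium anti-GST and streptavidin-D2, 340 nm excitation | read-out = percent loss of FRET ratio relative to control wells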
NR2E3 ag-2 – agonists of human NR2E3 nuclear receptor. Q9Y5X4. CHO-S Gal4-NCOR/VP16-NR2E3 two-hybrid, luciferase. inhibition of corepressor binding, % at 3.98 µM. 0.35% of 360,000 active. AID 602229;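 active = inhibition above the mean of all tested compounds plus 3 SD, cut at about 70% in these data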;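 also: 0% = DMSO with NR2E3 transfected cells and 100% = cells lacking NR2E3 construct; higher means lower luciferase signal from less NR2E3 corepressor binding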
The depositor's hits bear a star; ! = not active in a repeat. Compounds with a hit are over-represented: about 2% of the library has one in this group of screens.

For CCOc1ccccc1C1C(C#N)=C(N)SC(N)=C1C#N the results were Myeloid diff 2 active, GAA850 FXN act 0.0, T cell modulator 274.4, NR2E3 ag-1 13.5 and NR2E3 ag-2 -7.5.
Nc1cc2c(cc1N)-c1ccccc1C2 was read as Myeloid diff 2 active, GAA850 FXN act 7.4 and NR2E3 ag-2 -160.2.
`C=CCC(C=C)S(=O)(=O)c1ccc(C)cc1` (stereo not given) gave Myeloid diff 2 active, GAA850 FXN act 0.5, T cell modulator 390.8, NR2E3 ag-1 1.5 and NR2E3 ag-2 30.4.
`COc1cccc(Cn2c(NCc3ccco3)nc3c2c(=O)n(C)c(=O)n3C)c1` gave T cell modulator 226.5 and NR2E3 ag-1 0.1.
Screening Cc1cccnc1C(NC(=O)C1CCN(CCCc2ccccc2)CC1)c1ccc(F)cc1 (stereo not given) returned Myeloid diff 2 inactive, GAA850 FXN act 0.8 and NR2E3 ag-2 4.1.
`CC(=O)Nc1cccc(-c2ccnc3c2CC(C(=O)NCc2ccc(N(C)C)cc2)O3)c1` (stereo not given) gave Myeloid diff 2 inactive, GAA850 FXN act -5.1 and NR2E3 ag-2 -21.8.
For CCOc1ccc(C(c2c(C)n(C)n(-c3ccccc3)c2=O)c2c(C)n(C)n(-c3ccccc3)c2=O)c(O)c1 the results were Myeloid diff 2 inactive, GAA850 FXN act 0.8, T cell modulator inactive, NR2E3 ag-1 0.6 and NR2E3 ag-2 6.5.
O=C(/C=C/c1ccc([N+](=O)[O-])s1)N1CCCC1 was read as Myeloid diff 2 active, GAA850 FXN act 0.6, T cell modulator 491.0, NR2E3 ag-1 3.7 and NR2E3 ag-2 -4.7.
`CN(C)S(=O)(=O)c1ccc(N=Cc2c(C(F)(F)F)[nH]n(C)c2=O)cc1` gave Myeloid diff 2 active, GAA850 FXN act 3.2, T cell modulator 209.7, NR2E3 ag-1 7.2 and NR2E3 ag-2 -13.8.
Screening CC(C)c1ccc(NC(=O)CCNC(=O)N2CC(=O)Nc3ccccc32)cc1 returned Myeloid diff 2 inactive, GAA850 FXN act -0.6, T cell modulator 135.9, NR2E3 ag-1 -0.1 and NR2E3 ag-2 -18.6.
Oc1ccc(Oc2ccc(Oc3ccc(O)cc3)cc2)cc1 was read as Myeloid diff 2 active, GAA850 FXN act 1.2, T cell modulator 189.1, NR2E3 ag-1 2.3 and NR2E3 ag-2 -81.9.
Screening O=C(O)c1ccccc1NC(=O)c1ccccc1Nc1ccccc1 returned Myeloid diff 2 active, GAA850 FXN act -1.2, T cell modulator 221.1, NR2E3 ag-1 -2.9 and NR2E3 ag-2 0.6.
Cc1ccc(C)c(N2CCN(C(=O)c3ccc(CSc4nc5ccncc5[nH]4)cc3)CC2)c1 was read as Myeloid diff 2 active, GAA850 FXN act 1.0, T cell modulator 90.6, NR2E3 ag-1 1.7 and NR2E3 ag-2 20.8.
For O=C(Nc1ccc(F)cc1)Nc1nnc([C@@H]2C[C@H](O)[C@@H](CO)O2)s1 the results were Myeloid diff 2 inactive, GAA850 FXN act 1.3 and NR2E3 ag-2 -26.2.
Cc1ccccc1NC(=O)c1nc(S(C)(=O)=O)ncc1Cl was read as Myeloid diff 2 inconclusive, GAA850 FXN act 18.1*, T cell modulator 266.6, NR2E3 ag-1 3.4 and NR2E3 ag-2 1.6.
Screening CCOC(=O)c1cc2nc(Nc3ccc(OC)cc3)sc2s1 returned Myeloid diff 2 active, GAA850 FXN act 1.3, T cell modulator 191.0, NR2E3 ag-1 0.1 and NR2E3 ag-2 -81.2.
`CCN(CC)S(=O)(=O)c1ccc(Cl)c(NC(=O)COC(=O)C2CCCCC2)c1` gave Myeloid diff 2 inactive, GAA850 FXN act 0.7, T cell modulator 0.0*, NR2E3 ag-1 -1.7 and NR2E3 ag-2 18.2.
`CCCCOc1cccc2c(=O)n(CC(=O)Nc3ccc4c(c3)OCCO4)ccc12` gave Myeloid diff 2 inactive, GAA850 FXN act -2.4 and NR2E3 ag-2 5.2.
`Cc1ccc(S(=O)(=O)N2[C@H](CC(=O)c3cccs3)OC[C@@H]2C)cc1` gave Myeloid diff 2 inactive.
CCc1c(-c2ccccc2)ncn1Cc1cccc(-c2ccccc2)c1 was read as Myeloid diff 2 inactive.
For O=[N+]([O-])c1ccc(N/N=C/c2sc(N3CCOCC3)nc2-c2ccccc2)c(S(=O)(=O)Nc2ccc(Cl)cc2)c1 the results were Myeloid diff 2 active, GAA850 FXN act -0.2 and NR2E3 ag-2 14.2.
Screening Cc1cc(C)cc(NC(=O)C2CCN(S(=O)(=O)c3ccc4c(c3)NC(=O)C(C)S4)CC2)c1 (stereo not given) returned Myeloid diff 2 inactive, GAA850 FXN act -0.4, T cell modulator 502.7, NR2E3 ag-1 0.8 and NR2E3 ag-2 6.2.
CCOc1ccc(-c2cncc3nccn23)cc1 was read as Myeloid diff 2 inactive, GAA850 FXN act 0.5 and NR2E3 ag-2 4.4.
`Cc1ccc(N2CCN(c3ccc(C)cc3)C(CC(=O)O)C2=O)cc1` (stereo not given) gave Myeloid diff 2 active, GAA850 FXN act 0.4, T cell modulator 368.8, NR2E3 ag-1 -0.2 and NR2E3 ag-2 -29.1.
C=C1C(=O)[C@]23C[C@H]1CC[C@H]2[C@]1(C)[C@@H](O)CC[C@@](C)(C(=O)O)[C@H]1C[C@@H]3O was read as Myeloid diff 2 active and NR2E3 ag-2 24.8.
CN(C)c1ccc(C=c2c3cc(O)ccc3n3c2cc(-c2ccccc2)[n+]3C)cc1 was read as Myeloid diff 2 active, GAA850 FXN act -1.9 and NR2E3 ag-2 -3.6.
Screening O=C(Nc1nc(-c2cccs2)cs1)c1ccc(S(=O)(=O)N2CCCCC2)cc1 returned Myeloid diff 2 inactive, GAA850 FXN act -2.5, T cell modulator 392.4, NR2E3 ag-1 3.3 and NR2E3 ag-2 2.2.
Screening C=C1C(=O)[C@]23C[C@H]1CCC2[C@@]1(C)C(C[C@@H]3O)[C@](C)(C(=O)O)C[C@H](O)[C@@H]1O (stereo not given in full) returned Myeloid diff 2 inactive and NR2E3 ag-2 -2.1.
CCNC(=O)C1(C)CCN(C(=O)c2ccc(C(=O)OC)cc2)C1 (stereo not given) was read as Myeloid diff 2 inactive, GAA850 FXN act 0.1 and NR2E3 ag-2 -33.6.
Screening Cc1nonc1NC(=O)CSc1nc2c(C)cccc2cc1C#N returned Myeloid diff 2 active, GAA850 FXN act 3.4, T cell modulator 291.9, NR2E3 ag-1 -43.7 and NR2E3 ag-2 -22.1.
Cc1ccc(NC(=O)CSc2nnc(C)n2CC2CCCO2)cc1 (stereo not given) was read as Myeloid diff 2 active, GAA850 FXN act 0.4, T cell modulator 456.7, NR2E3 ag-1 3.1 and NR2E3 ag-2 31.0.
